IC50 data for 15 molecules are collected here from ChEMBL document CHEMBL1131506, “Development of a binding model to protein tyrosine kinases for substituted pyrido[2,3-d]pyrimidine inhibitors” (J Med Chem, 1998).

Structures are written as SMILES.

The target of experiment [1] is Fibroblast growth factor receptor (Homo sapiens, UniProt P22607+P11362+P22455+P21802). The experiment is described as follows: Inhibitory concentration of compound against human fibroblast growth factor receptor. It is filed as protein assay.
The target in experiment [2] is Proto-oncogene tyrosine-protein kinase Src (Gallus gallus, UniProt P00523). As to the kind of experiment: Inhibition of chicken c-Src tyrosine kinase. The method, boiled down:
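Recombinant avian c-Src expressed in baculovirus-infected insect cells, immunopurified on polystyrene beads carrying a covalently linked Src-specific monoclonal antibody. The enzyme-bead suspension was assayed in vitro with 40 µM ATP, measuring 32P-phosphate transfer into a trichloroacetic acid-precipitable random glutamate/tyrosine (4:1) copolymer. The IC50 was in µM.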

The target in experiment [3] is Platelet-derived growth factor receptor (Mus musculus, UniProt P05622+P26618). As to the kind of experiment: Inhibitory concentration of compound against mouse Platelet-derived growth factor receptor.
In experiment [4] the target is Epidermal growth factor receptor (Homo sapiens, UniProt P00533). The experiment is described as follows: Inhibition of human epidermal growth factor receptor.
Sequence of Epidermal growth factor receptor (P00533 whole entry): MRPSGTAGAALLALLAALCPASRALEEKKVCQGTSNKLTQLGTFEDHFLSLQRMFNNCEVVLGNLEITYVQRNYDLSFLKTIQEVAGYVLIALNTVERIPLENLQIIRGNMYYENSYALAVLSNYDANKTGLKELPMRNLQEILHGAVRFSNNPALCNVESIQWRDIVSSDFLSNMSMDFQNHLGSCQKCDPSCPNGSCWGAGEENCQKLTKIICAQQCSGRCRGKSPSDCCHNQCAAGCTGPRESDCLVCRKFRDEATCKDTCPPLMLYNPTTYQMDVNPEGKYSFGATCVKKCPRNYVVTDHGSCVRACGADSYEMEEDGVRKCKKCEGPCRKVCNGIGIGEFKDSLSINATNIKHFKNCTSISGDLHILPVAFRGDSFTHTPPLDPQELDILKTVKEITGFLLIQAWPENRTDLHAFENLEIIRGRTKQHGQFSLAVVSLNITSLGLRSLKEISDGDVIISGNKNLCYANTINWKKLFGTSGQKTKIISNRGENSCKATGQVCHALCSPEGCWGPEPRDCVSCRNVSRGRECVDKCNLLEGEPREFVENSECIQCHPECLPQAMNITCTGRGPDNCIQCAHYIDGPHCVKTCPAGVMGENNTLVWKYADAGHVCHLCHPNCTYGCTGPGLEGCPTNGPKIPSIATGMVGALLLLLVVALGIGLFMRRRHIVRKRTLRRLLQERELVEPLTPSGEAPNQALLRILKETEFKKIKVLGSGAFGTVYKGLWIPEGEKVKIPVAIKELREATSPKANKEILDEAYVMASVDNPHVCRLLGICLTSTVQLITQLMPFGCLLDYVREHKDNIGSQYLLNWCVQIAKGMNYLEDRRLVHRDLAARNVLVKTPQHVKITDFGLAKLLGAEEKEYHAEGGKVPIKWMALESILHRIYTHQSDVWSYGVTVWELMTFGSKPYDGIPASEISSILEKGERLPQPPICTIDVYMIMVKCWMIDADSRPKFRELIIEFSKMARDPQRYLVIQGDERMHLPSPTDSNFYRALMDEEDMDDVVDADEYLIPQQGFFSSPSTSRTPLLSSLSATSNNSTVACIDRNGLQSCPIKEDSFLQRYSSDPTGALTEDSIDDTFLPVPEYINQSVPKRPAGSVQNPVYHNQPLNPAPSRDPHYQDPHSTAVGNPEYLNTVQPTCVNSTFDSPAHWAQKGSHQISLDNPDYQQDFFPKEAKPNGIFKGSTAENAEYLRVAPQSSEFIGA

As usually defined, the IC50 is the concentration at which inhibition is half-maximal. Lower therefore signals higher potency. `COc1cc(OC)cc(-c2cc3cnc(N)nc3n(C)c2=O)c1`: the half-maximal inhibitory concentration (IC50) was 0.126 µM in experiment [1], more than 50 µM in experiment [2] and 43.1 µM in experiment [3].
`CCN(CC)CCOc1cccc(Nc2ncc3cc(-c4c(Cl)cccc4Cl)c(=O)n(C)c3n2)c1`: the IC50 in experiment [2] stood at 0.009 µM.
On to `COc1ccc(NC(=O)Nc2nc3nc(NCCCN4CCN(C)CC4)ncc3cc2-c2c(Cl)cccc2Cl)cc1`, for which the results for the IC50 in experiment [2] and in experiment [4] were 0.028 µM and 0.72 µM, respectively.
`CN1CCN(CCCNc2ncc3cc(-c4c(Cl)cccc4Cl)c(=O)n(C)c3n2)CC1`: the IC50 in experiment [1] is 0.348 µM; in experiment [2] it was 0.237 µM; in experiment [3], 2.7 µM.
Regarding `CN(C)c1ncc2cc(-c3c(Cl)cccc3Cl)c(=O)n(C)c2n1`, the IC50 in experiment [1], in experiment [2], in experiment [3] and in experiment [4] was more than 50 µM throughout.
In experiment [2], `COc1cc(OC)cc(-c2cc3cnc(N)nc3nc2NC(=O)NC(C)(C)C)c1` gave an IC50 of more than 50 µM.
`CCOc1cc(OCC)cc(-c2cc3cnc(N)nc3nc2NC(=O)NC(C)(C)C)c1`: the 50% inhibitory concentration (IC50) was 1.65 µM in experiment [1], more than 50 µM in experiment [2] and more than 50 µM in experiment [3].
In the case of `CC(C)(C)NC(=O)Nc1nc2nc(N)ncc2cc1-c1cc(C(F)(F)F)cc(C(F)(F)F)c1`, the IC50 in experiment [1], in experiment [2] and in experiment [3] was more than 50 µM in each case.
On to `CN(C)c1cc(-c2cc3cnc(N)nc3nc2NC(=O)NC(C)(C)C)cc(N(C)C)c1`, for which the values for the half-maximal inhibitory concentration (IC50) in experiment [1], in experiment [2] and in experiment [3] were more than 16 µM, more than 50 µM and more than 50 µM, respectively.
Take `Cn1c(=O)c(-c2c(Cl)cccc2Cl)cc2cnc(Nc3ccc(CC(=O)O)cc3)nc21`: the concentration for half-maximal inhibition (IC50) in experiment [1] was determined as 0.061 µM; in experiment [2], 0.01 µM; in experiment [3], 0.07 µM.
For the molecule `Cn1c(=O)c(-c2c(Cl)cccc2Cl)cc2cncnc21`, the IC50 in experiment [1] was more than 50 µM; in experiment [2] it was more than 10 µM; in experiment [3], more than 50 µM; in experiment [4] it was more than 50 µM.
`CN1CCN(CCCNc2ncc3cc(-c4c(Cl)cccc4Cl)c(NC(=O)NC4CCCCC4)nc3n2)CC1` showed a half-inhibitory concentration (IC50) in experiment [4] of 0.88 µM.
In the case of `CN1CCN(c2ccc(Nc3ncc4cc(-c5c(Cl)cccc5Cl)c(=O)n(C)c4n3)cc2)CC1`, the half-maximal inhibitory concentration (IC50) in experiment [1] turned out to be 0.051 µM; in experiment [3], 0.115 µM.
Turning to `CN1CCN(CCCNc2ncc3cc(-c4c(Cl)cccc4Cl)c(NC(=O)NCc4ccccc4)nc3n2)CC1`, the half-inhibitory concentration (IC50) stood at 0.03 µM in experiment [2] and 0.98 µM in experiment [4].
As to `Cc1ncc2cc(-c3c(Cl)cccc3Cl)c(=O)n(C)c2n1`, the half-inhibitory concentration (IC50) in experiment [1], in experiment [2], in experiment [3] and in experiment [4] was more than 50 µM throughout.
